Bioassay records from PubChem BioAssay.
TRPC4 act: activators of mouse TRPC4 channel; AID 2237; HEK293 TRPC4beta/mu-opioid, Fluo4 calcium fluorescence; hits give high values; B-score at 10 µM; 310,000 compounds, 0.49% hits; Q9QUQ5;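 active means B-score above 5 SD of library B-scores, and initial fluorescence ratio not above library mean plus 5 SD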;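 further: positive B-score marks a calcium rise read as TRPC4 activation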
Target sequence (Q9QUQ5 whole entry, looked up): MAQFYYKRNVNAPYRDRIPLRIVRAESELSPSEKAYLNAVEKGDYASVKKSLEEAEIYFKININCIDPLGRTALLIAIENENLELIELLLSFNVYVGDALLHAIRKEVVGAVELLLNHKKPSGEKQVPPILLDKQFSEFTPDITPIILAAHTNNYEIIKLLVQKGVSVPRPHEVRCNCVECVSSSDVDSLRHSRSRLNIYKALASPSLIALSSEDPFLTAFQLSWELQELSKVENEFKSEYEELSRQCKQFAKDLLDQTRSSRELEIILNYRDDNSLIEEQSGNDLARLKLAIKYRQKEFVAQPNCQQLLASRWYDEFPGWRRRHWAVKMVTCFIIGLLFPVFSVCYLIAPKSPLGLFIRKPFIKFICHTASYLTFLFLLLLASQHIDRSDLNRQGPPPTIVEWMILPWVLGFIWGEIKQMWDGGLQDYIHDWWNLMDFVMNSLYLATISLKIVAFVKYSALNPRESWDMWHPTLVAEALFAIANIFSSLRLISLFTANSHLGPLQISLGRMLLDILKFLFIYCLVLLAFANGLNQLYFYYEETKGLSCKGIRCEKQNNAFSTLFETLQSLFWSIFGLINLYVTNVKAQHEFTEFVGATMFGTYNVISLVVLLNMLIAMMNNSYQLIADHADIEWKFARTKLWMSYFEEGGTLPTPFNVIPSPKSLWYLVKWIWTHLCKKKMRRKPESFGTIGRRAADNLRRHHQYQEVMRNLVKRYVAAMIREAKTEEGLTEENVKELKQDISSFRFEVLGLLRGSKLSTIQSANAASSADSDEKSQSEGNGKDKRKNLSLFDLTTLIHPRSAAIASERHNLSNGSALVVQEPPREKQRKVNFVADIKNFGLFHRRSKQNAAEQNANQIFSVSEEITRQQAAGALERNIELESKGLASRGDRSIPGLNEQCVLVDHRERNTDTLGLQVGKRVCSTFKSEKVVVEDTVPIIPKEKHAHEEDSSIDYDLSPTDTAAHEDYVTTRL
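Material: HEK293 stable line with TRPC4beta plus mu-opioid receptor; technique: Fluo4 calcium-sensitive dye fluorescence, kinetic, 1 Hz baseline; timing: Fluo4 dye loading 45 min at room temperature, 110 s recording; controls: assay buffer as low control, maximal DAMGO as high control; read-out: integrated baseline-normalised fluorescence ratio, converted to per-well B score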
TRPC4 PAM: allosterically enhances the mouse TRPC4 cation channel; Q9QUQ5; HEK293 TRPC4beta/mu-opioid, DAMGO EC20, Fluo-4 Ca2+ flux; hits give high values; 310,000 compounds, 0.42% hits; B-score at 10 µM;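 active means B-score of calcium response area above 5 SD of library B-scores, with initial fluorescence ratio within 5 SD of library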
TRPC6 act: mouse TRPC6 channel activation. Q61143. HEK293-TRPC6 membrane potential dye fluorescence; hits give high values. B-score at 10 µM. 310,000 compounds, 0.13% hits;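 active means B-score of the integrated fluorescence ratio above library mean plus 3 SD, and starting fluorescence ratio within library mean plus 5 SD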;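 further: higher score means more depolarization so channel activation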
TRPC4 block: blocks the mouse TRPC4 cation channel; Q9QUQ5; HEK293 TRPC4beta/mu-opioid, DAMGO-evoked Fluo4 calcium flux; hits give low values; B-score at 10 µM; 300,000 compounds, 0.39% hits; AID 2247;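 active means B-score over 3 SD under the library average, no early fluorescence shift, positive overall ratio signal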
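Test system – stable TRPC4beta/mu-opioid receptor HEK293 cells · Probe or stimulus – DAMGO, a submaximal dose followed by a maximal one · Dosing – one concentration per compound · Signal – Fluo4 calcium fluorescence by kinetic imaging, 5 s 1 Hz baseline · Evaluation – per-well B score of integrated baseline-normalized Fluo4 ratio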
TRPC6 inh: inhibitors of mouse TRPC6 channel. Q61143. HEK293-TRPC6, membrane potential dye, ACh-evoked depolarization; hits give low values. B-score at 10 µM. 310,000 compounds, 1.1% hits. AID 2553;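 active means B-score under library mean minus 3 SD, initial fluorescence not abnormally high, positive integrated signal ratio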;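 further: B-score derived from integrated fluorescence ratio over the kinetic read; more negative B-score means stronger inhibition of depolarization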
Large screens that a line does not name were inactive. This is a sample that favours compounds with a hit; in the whole collection about 2.3% have one here.

COC(=O)C1CN(C#N)N(c2ccc(Cl)cc2)C12c1ccccc1-c1ccccc12 (configuration not stated)	none
COc1cccc(O)c1CN1CCCC(C(=O)c2sccc2C)C1 (configuration not stated)	TRPC4 block -9
CCC(=NC1CCN(Cc2ccccc2)CC1)c1c(O)[nH]c(=O)[nH]c1=O	TRPC4 PAM 10
N=c1c[n+](CC23CC4CC(CC(C4)C2)C3)[n-]o1	TRPC4 act 211
CNc1ccc2oc(C[C@H]3O[C@@]4(CC[C@H]3C)O[C@H]([C@H](C)C(=O)c3ccc[nH]3)[C@H](C)C[C@H]4C)nc2c1C(=O)O	TRPC4 act 148
CCN1CCN(c2ccc([N+](=O)[O-])cc2C=C2C(=O)NC(=O)NC2=O)CC1	TRPC4 PAM 15
COc1ccc(OC)c(CN2CCCC(C(=O)c3sccc3C)C2)c1 (configuration not stated)	TRPC4 block -6
CC(=O)N1CCN(c2ccc([N+](=O)[O-])cc2C=C2C(=O)NC(=O)NC2=O)CC1	none
c1cc2c(cc1CN1CCNCC1)OCO2	none
Cn1cc[n+](C)c1P(=S)(c1ccccc1)c1ccccc1	TRPC4 act 66
Clc1ccc(CN2CCNCC2)cc1	TRPC4 act 54
COc1ccc(C(CNC(=O)Cc2ccc(Cl)c(Cl)c2)N2CCCCC2)cc1 (configuration not stated)	none
NS(=O)(=O)OC(CCc1ccccc1)C(Cl)(Cl)Cl (configuration not stated)	TRPC4 PAM 12
COc1cc2c(cc1OC)C(C(=O)N(C)C1CCCCC1)C1CCCCN1C2=O (configuration not stated)	none
CC(=O)O[C@]1(C)C(=O)OC/C2=C/CN(C)CCC(OC(=O)[C@@](O)(C(C)O)C[C@H]1C)C2=O (some centres not stated)	none
Cc1c(P(=S)(c2ccccc2)c2ccccc2)[n+]2ccccc2n1C	none
COc1ccc(C2CC(c3c(O)n(CCc4ccccc4)c(=O)[nH]c3=O)=NN2)cc1OC (configuration not stated)	none
CC(C)CN(CC(C)C)c1ccc(C=C2C(=O)NC(=S)NC2=O)cc1[N+](=O)[O-]	TRPC4 block -7
COc1ccc(C(CNC(=O)Cc2ccc(Cl)c(Cl)c2)N(C)C)cc1 (configuration not stated)	TRPC4 act 173
COc1ccc(NC(=O)c2cn(CCC#N)nc2-c2ccc(OC)c(OC)c2)cc1	none
Cc1ccsc1C(=O)C1CCCN(CCO)C1 (configuration not stated)	none
COC(=O)C1=C(c2ccccc2)C[C@@H]2CC[C@H]1N2C(=O)N1CCOCC1	none
O=C(COc1ccc(Cl)cc1Cl)N1CCN(C/C=C/c2ccccc2)CC1	TRPC4 PAM 13
OC[C@@H](O)CCl	none
C#CCN1C(=O)C2(C(C#N)=C(N)OC(C)=C2C(=O)OCc2ccccc2)c2ccccc21 (configuration not stated)	TRPC4 PAM 29
CCOC(=O)C1=C(C)OC(N)=C(C#N)C12C(=O)N(C)c1ccccc12 (configuration not stated)	none
Cc1ccccc1CN1CCNCC1	TRPC4 PAM 15
O=[N+]([O-])c1ccc(N2CCNCC2)c(Cl)c1	TRPC4 act 48, TRPC4 PAM 20
CC1(C)CSC(=NCc2ccccc2)N1	TRPC4 act 68
O=c1c2ccccc2[se]n1-c1ccccc1	none
N[C@@H]1CCCC[C@H]1N.O=C(O)C(=O)O.[Pt]	none
CC1(C)C[C@H]2C=C(C=O)[C@]3(C=O)C[C@]3(C)[C@H]2C1	none
C=CCn1c(O)c(C=NCCN2CCOCC2)c(=O)[nH]c1=S	TRPC4 PAM 10
FC(F)(F)c1ccc(CN2CCNCC2)cc1	TRPC4 PAM 17
Cc1ccsc1C(=O)C1CCCN(Cc2cc(C(C)C)n[nH]2)C1 (configuration not stated)	none
CCN1CCN(S(=O)(=O)c2ccc(Cl)c(C(=O)Nc3ccc(C(=O)N(CC)CC)cc3)c2)CC1	TRPC4 act 48
Cc1ccsc1C(=O)C1CCCN(Cc2cn(C)nc2C)C1 (configuration not stated)	none
CCN(CC)C(=O)c1ccc(NC(=O)c2cccc(C(F)(F)F)c2)cc1	none
Clc1ccccc1CN1CCNCC1	none
